Laboratory results from ChEMBL document CHEMBL1142065, “In vitro and in vivo activities of a new cephalosporin, FR264205, against Pseudomonas aeruginosa” (2007).
Values after ≈ are worked out from the molar mass of the structure shown. Active and inactive are the calls of the source. The rule behind the calls is not given here.

Columns and labels:
Pseudomonas aeruginosa [1] = test: Antibacterial activity against ciprofloxacin-resistant Pseudomonas aeruginosa; assay type: functional
How it was run: (§1)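 Agar dilution MIC per NCCLS (CLSI) M7-A7 on Mueller-Hinton agar with twofold serial drug dilutions. Inoculum 10^4 CFU per spot, aerobic incubation 18 to 20 h at 35°C. MIC is the lowest concentration preventing visible growth.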

Pseudomonas aeruginosa [2] = test: Antibacterial activity against Pseudomonas aeruginosa; assay type: functional; how it was run: as §1
Pseudomonas aeruginosa [3] = test: Antibacterial activity against ceftazidime-resistant Pseudomonas aeruginosa; assay type: functional; how it was run: as §1
Pseudomonas aeruginosa [4] = test: Antibacterial activity against imipenem-resistant Pseudomonas aeruginosa; assay type: functional; how it was run: as §1
Pseudomonas aeruginosa [5] = test: Antibacterial activity against Pseudomonas aeruginosa PAO1456 expressing constitutive AmpC; assay type: functional; how it was run: as §1
Escherichia coli [6] = test: Antibacterial activity against Escherichia coli C600 expressing ESBL TEM3; assay type: functional
How it was run: (§2)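 MIC by agar dilution (CLSI M7-A7) on Mueller-Hinton agar with twofold serial drug dilutions; 10^4 CFU spotted per spot; aerobic incubation 18 to 20 h at 35°C; MIC read as lowest concentration preventing visible growth.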

Pseudomonas aeruginosa [7] = test: Efficacy against Pseudomonas aeruginosa 93 pulmonary infection in mouse assessed as reduction in bacterial counts at 2 mg/kg, sc; assay type: functional, organism-based; design: dose 2 mg/kg
How it was run: (§3)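 Male ICR mice (4 weeks), made neutropenic with cyclophosphamide 200 mg/kg ip 4 days before infection. Under pentobarbital anesthesia (50 mg/kg iv) they were challenged intranasally with 3.30 log10 CFU of strain 93, grown on tryptic soy agar 35°C 20 h and suspended in saline. Dosed sc twice daily for 3 days from 3 h post-infection. Lung viable counts taken the day after last dose; 6 mice/dose.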

Pseudomonas aeruginosa [8] = test: Antibacterial activity against Pseudomonas aeruginosa KG2212 producing MexAB-OprM efflux pump; assay type: functional; how it was run: as §1
Pseudomonas aeruginosa [9] = test: Reduction in susceptibility against Pseudomonas aeruginosa PAO1 after single passage; assay type: functional, organism-based
How it was run: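 PAO1 passaged daily for five consecutive days in fresh Mueller-Hinton broth with twofold drug dilution series. Each next inoculum came from the tube at one-fourth the MIC. MIC change was followed across passages.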

Escherichia coli [10] = test: Antibacterial activity against Escherichia coli C600 expressing ESBL TEM5; assay type: functional; how it was run: as §2
Escherichia coli [11] = test: Antibacterial activity against Escherichia coli C600 expressing TEM2; assay type: functional; how it was run: as §2
Pseudomonas aeruginosa [12] = test: Antibacterial activity against Pseudomonas aeruginosa KG3056 producing MexCD-OprJ efflux pump; assay type: functional; how it was run: as §1
Escherichia coli [13] = test: Antibacterial activity against Escherichia coli C600 expressing TEM1; assay type: functional; how it was run: as §2
Escherichia coli [14] = test: Antibacterial activity against Escherichia coli C600 expressing ESBL CTX-M3; assay type: functional; how it was run: as §2
Escherichia coli [15] = test: Antibacterial activity against Escherichia coli C600 expressing ESBL OXA2; assay type: functional; how it was run: as §2
Escherichia coli [16] = test: Antibacterial activity against Escherichia coli C600 expressing ESBL TEM8; assay type: functional; how it was run: as §2
Pseudomonas aeruginosa [17] = test: Efficacy against Pseudomonas aeruginosa 93 assessed as reduction in bacterial counts in mouse urinary tract infection model at 0.5 mg/kg; assay type: functional, organism-based; design: dose 0.5 mg/kg; conditions: Urine
How it was run: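 Female ICR mice (4 weeks) were denied water 1 day. Under pentobarbital anesthesia they received 4.32 log10 CFU of strain 93 via the […], which was then clamped 5 h. Dosed sc at 5 h post-challenge plus twice daily for 2 days. Bilateral kidney viable counts taken the day after last treatment; 6 mice/dose.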

Escherichia coli [18] = test: Antibacterial activity against Escherichia coli C600 expressing ESBL SHV2; assay type: functional; how it was run: as §2
Escherichia coli [19] = test: Antibacterial activity against Escherichia coli C600 expressing ESBL TEM7; assay type: functional; how it was run: as §2
Escherichia coli [20] = test: Antibacterial activity against Escherichia coli C600 expressing ESBL SHV4; assay type: functional; how it was run: as §2
Escherichia coli [21] = test: Antibacterial activity against Escherichia coli C600 expressing ESBL SHV3; assay type: functional; how it was run: as §2
Escherichia coli [22] = test: Antibacterial activity against Escherichia coli C600 expressing ESBL TEM4; assay type: functional; how it was run: as §2
Pseudomonas aeruginosa [23] = test: Antibacterial activity against Pseudomonas aeruginosa FP1380 expressing constitutive AmpC; assay type: functional; how it was run: as §2
Pseudomonas aeruginosa [24] = test: Antibacterial activity against Pseudomonas aeruginosa 22029 expressing metallo beta lactamase; assay type: functional; how it was run: as §1
Escherichia coli [25] = test: Antibacterial activity against Escherichia coli C600 expressing ESBL TEM6; assay type: functional; how it was run: as §2
Escherichia coli [26] = test: Antibacterial activity against Escherichia coli C600 expressing ESBL TEM9; assay type: functional; how it was run: as §2
Escherichia coli [27] = test: Antibacterial activity against Escherichia coli C600; assay type: functional; how it was run: as §2
Escherichia coli [28] = test: Antibacterial activity against Escherichia coli C600 expressing SHV1; assay type: functional; how it was run: as §2
Pseudomonas aeruginosa [29] = test: Antibacterial activity against Pseudomonas aeruginosa PAO1; assay type: functional; how it was run: as §1
Pseudomonas aeruginosa [30] = test: Efficacy against Pseudomonas aeruginosa 93 pulmonary infection in mouse assessed as reduction in bacterial counts at 10 mg/kg, sc; assay type: functional, organism-based; design: dose 10 mg/kg; how it was run: as §3
Pseudomonas aeruginosa [31] = test: Antibacterial activity against Pseudomonas aeruginosa KG4001 producing MexEF-OprN efflux pump; assay type: functional; how it was run: as §1
Pseudomonas aeruginosa [32] = test: Antibacterial activity against Pseudomonas aeruginosa KG4545 producing MexXY efflux pump; assay type: functional; how it was run: as §1
Escherichia coli [33] = test: Antibacterial activity against Escherichia coli C600 expressing OXA1; assay type: functional; how it was run: as §2
Pseudomonas aeruginosa [34] = test: Antibacterial activity against Pseudomonas aeruginosa PAO4222; assay type: functional; how it was run: as §1
Pseudomonas aeruginosa [35] = test: Antibacterial activity against Pseudomonas aeruginosa PAO4069 expressing inducible AmpC; assay type: functional; how it was run: as §1
Escherichia coli [36] = test: Antibacterial activity against Escherichia coli C600 expressing ESBL CTX-M18; assay type: functional; how it was run: as §2
Pseudomonas aeruginosa [37] = test: Antibacterial activity against Pseudomonas aeruginosa 93; assay type: functional; how it was run: as §2

## O=C(O)c1cn(C2CC2)c2cc(N3CCNCC3)c(F)cc2c1=O [CIPROFLOXACIN]
Pseudomonas aeruginosa [1]
  MIC50: 8 µg/mL (≈ 24.1 µM)
  MIC90: 64 µg/mL (≈ 193 µM)
Pseudomonas aeruginosa [2]
  MIC50: 0.25 µg/mL (≈ 0.754 µM)
  MIC90: 8 µg/mL (≈ 24.1 µM)
Pseudomonas aeruginosa [3]
  MIC50: 2 µg/mL (≈ 6.04 µM)
  MIC90: 64 µg/mL (≈ 193 µM)
Pseudomonas aeruginosa [4]
  MIC50: 1 µg/mL (≈ 3.02 µM)
  MIC90: 8 µg/mL (≈ 24.1 µM)

## C[C@@H](O)[C@H]1C(=O)N2C(C(=O)O)=C(SCCNC=N)C[C@H]12 [IMIPENEM ANHYDROUS]
Pseudomonas aeruginosa [5]
  MIC: 1 µg/mL (≈ 3.34 µM)
Escherichia coli [6]
  MIC: 0.25 µg/mL (≈ 0.835 µM)
Pseudomonas aeruginosa [7]
  Activity: Active
Pseudomonas aeruginosa [8]
  MIC: 1 µg/mL (≈ 3.34 µM)
Pseudomonas aeruginosa [9]
  Activity: Active
Escherichia coli [10]
  MIC: 0.25 µg/mL (≈ 0.835 µM)
Escherichia coli [11]
  MIC: 0.25 µg/mL (≈ 0.835 µM)
Pseudomonas aeruginosa [12]
  MIC: 0.5 µg/mL (≈ 1.67 µM)
Escherichia coli [13]
  MIC: 0.125 µg/mL (≈ 0.418 µM)
Escherichia coli [14]
  MIC: 0.25 µg/mL (≈ 0.835 µM)
Escherichia coli [15]
  MIC: 0.25 µg/mL (≈ 0.835 µM)
Escherichia coli [16]
  MIC: 0.25 µg/mL (≈ 0.835 µM)
Pseudomonas aeruginosa [17]
  Activity: Active
Escherichia coli [18]
  MIC: 0.25 µg/mL (≈ 0.835 µM)
Pseudomonas aeruginosa [1]
  MIC50: 8 µg/mL (≈ 26.7 µM)
  MIC90: 16 µg/mL (≈ 53.4 µM)
Pseudomonas aeruginosa [2]
  MIC50: 2 µg/mL (≈ 6.68 µM)
  MIC90: 16 µg/mL (≈ 53.4 µM)
Escherichia coli [19]
  MIC: 0.25 µg/mL (≈ 0.835 µM)
Escherichia coli [20]
  MIC: 0.25 µg/mL (≈ 0.835 µM)
Escherichia coli [21]
  MIC: 0.25 µg/mL (≈ 0.835 µM)
Escherichia coli [22]
  MIC: 0.25 µg/mL (≈ 0.835 µM)
Pseudomonas aeruginosa [23]
  MIC: 0.5 µg/mL (≈ 1.67 µM)
Pseudomonas aeruginosa [24]
  MIC: 128 µg/mL (≈ 428 µM)
Escherichia coli [25]
  MIC: 0.25 µg/mL (≈ 0.835 µM)
Escherichia coli [26]
  MIC: 0.25 µg/mL (≈ 0.835 µM)
Escherichia coli [27]
  MIC: 0.25 µg/mL (≈ 0.835 µM)
Escherichia coli [28]
  MIC: 0.25 µg/mL (≈ 0.835 µM)
Pseudomonas aeruginosa [29]
  MIC: 4 µg/mL (≈ 13.4 µM)
Pseudomonas aeruginosa [30]
  Activity: Active
Pseudomonas aeruginosa [3]
  MIC50: 16 µg/mL (≈ 53.4 µM)
  MIC90: 32 µg/mL (≈ 107 µM)
Pseudomonas aeruginosa [4]
  MIC: 16 µg/mL (≈ 53.4 µM)
  MIC50: 16 µg/mL (≈ 53.4 µM)
  MIC90: 32 µg/mL (≈ 107 µM)
Pseudomonas aeruginosa [31]
  MIC: 1 µg/mL (≈ 3.34 µM)
Pseudomonas aeruginosa [32]
  MIC: 1 µg/mL (≈ 3.34 µM)
Escherichia coli [33]
  MIC: 0.25 µg/mL (≈ 0.835 µM)
Pseudomonas aeruginosa [34]
  MIC: 1 µg/mL (≈ 3.34 µM)
Pseudomonas aeruginosa [35]
  MIC: 1 µg/mL (≈ 3.34 µM)
Escherichia coli [36]
  MIC: 0.25 µg/mL (≈ 0.835 µM)
Pseudomonas aeruginosa [37]
  MIC: 1 µg/mL (≈ 3.34 µM)
